# Results from PubChem BioAssay.
# Calls of active or inactive are those of the source.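 Rule for the calls, unless noted: active = NADPH fluorescence slope more negative than the mean of all samples by about 3 SD, 99.7% confidence; inactive = the rest.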
# Columns and labels:
# [1] = inhibitors of TNFa-induced NFkB p65 translocation, primary screen, imaging, HUVEC, MLSMR starter and 10KST1 sets (AID 438;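 active = inhibition above 20% together with a positive visual image hit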;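 note: compound added about 3h40 before a 20 min TNFalpha stimulation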;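 for inhibition: signal is the nuclear over cytoplasmic p65 intensity ratio per well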); details: HUVEC TNFa-induced p65 nuclear translocation; cell count: measured here: nuclei count (cytotoxicity indicator), at 2.08 µM; inhibition: at 2 µM, stronger effect = higher value, 0% TNFa-plus-vehicle, 100% no-TNFa wells
# [2] = endothelial E-selectin expression blockers – imaging, HUVEC, immunofluorescence, MLSMR starter and 10KST1 sets, primary screen (AID 487;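 active = visually confirmed hit in the image check and inhibition above 20%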;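 for inhibition: signal is fraction of cell area covered by stained E-selectin grains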;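 for nuclei count: 100% = median nuclei count of all wells on the same plate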); details: HUVEC TNFalpha-induced E-selectin immunofluorescence imaging, at 2 µM; inhibition: stronger effect = higher value; nuclei count: measured here: cell number, toxicity
# [3] = Primary imaging screen for DUSP6 inhibitors that restore phospho-Erk in transfected HeLa cells, chemical complementation (AID 609;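 active = compounds giving at least 50% inhibition in the cell-based MKP-3 phosphatase rescue imaging test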;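 for inhibition: phospho-Erk level distribution per well compared with pooled transfected vehicle control wells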); details: HeLa MKP-3 transfected, phospho-Erk imaging KS statistic, at 10 µM, cells stimulated with TPA for 15 min
# [4] = target: Dual specificity protein phosphatase 6 (Homo sapiens) (UniProt Q16828); assay: as above; details: HeLa MKP-3 transfected, phospho-Erk imaging KS statistic; at 10 µM; stronger effect = higher value; cells stimulated with TPA for 15 min
# [5] = target: Voltage-gated potassium channel subunit beta-2 (Rattus norvegicus) (UniProt P62483); assay: inhibitors of rat Kvbeta2 reductase activity – biochemical, NADPH fluorescence, primary screen (AID 622;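 active = fluorescence slope higher than the sample average by over 3 SD, cut at about -0.22 in these data, passing the limit was not always enough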;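 note: slope of raw intensity against log time taken from 70 to 1610 s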); details: recombinant KvBeta, 4-cyanobenzaldehyde reduction, at 10 µM, stronger effect = higher value
# [6] = target: Voltage-gated potassium channel subunit beta-2 (Rattus norvegicus) (UniProt P62483); assay: enhancers of rat Kvbeta2 NADPH turnover – biochemical, NADPH fluorescence, primary screen (AID 623); details: Recombinant KvBeta, NADPH fluorescence decrease slope, 10 min; at 10 µM; stronger effect = lower value;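 note: fluorescence intensity change per second fitted from 20 to 320 s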
# [7] = target: Muscarinic acetylcholine receptor M4 (Homo sapiens) (UniProt P08173); assay: M4-linked GIRK flux change, two-sided – cell-based, HEK293 M4/GIRK, thallium flux, BTC-AM, M4 allosteric agonist project, primary screen (AID 625;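 active = fluorescence slope after compound addition differing from the mean of all tested samples at 99.7% confidence, mostly higher but some lower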;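 note: thallium influx through GIRK channels coupled to M4 in HEK293 cells with BTC-AM dye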); details: at 10 µM, actives lie on both sides
# Outline: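 Assay system: HEK293 cells with M4 receptor and GIRK channels / Controls: carbachol and DMSO controls / Schedule: 1 h dye loading, 2 min kinetic read / Technique: kinetic fluorescence with BTC-AM dye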
# [8] = inhibitors of larval lipid processing in zebrafish, primary screen, whole organism, PED6 fluorescence, gall bladder and intestine (AID 686;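 active = a full or partial loss of lipid-probe fluorescence in the fish gall bladder, intestine or both, judged by eye; inactive = no fluorescence loss, or compound toxic to the fish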;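 note: larvae 5 to 7 days old with five fish per well; signal comes from phospholipase A2 cleavage of quenched PED6 carried via bile; overnight exposure to compound and PED6 before scoring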); details: Zebrafish larvae PED6 lipid processing, fluorescence scoring; screened at 20 µM (by protocol)
# Outline: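 Doses: 20 µM single dose. Test system: live zebrafish larvae aged 5-7 days, whole organism. Quantity: five larvae per well. Measured by: By-eye fluorescence microscopy. Reagent: ingested quenched lipid PED6 at 100 nM. Read-out: visual per-well fluorescence inhibition score. Times: overnight exposure of larvae to compound plus PED6.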
# [9] = loss of swimming-algae plug formation – whole organism, Chlamydomonas reinhardtii, WT vs cilia-less mutant, absorbance, 96-well, primary screen (AID 463189;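 active = inhibition at or above 50% relative to wild type and mutant plate controls; inactive = inhibition below 50%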;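 note: 0% = wild type cc124 cells in DMSO and 100% = ciliumless bld1 mutant cells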); details: Chlamydomonas reinhardtii gravitaxis, OD600 absorbance, 2 days; at 10 µM; stronger effect = higher value
# [10] = measured here: cell density z-score
# [11] = measured here: nuclear c-Myc green intensity z-score
# [12] = measured here: nuclear pErk red intensity z-score, stronger effect = higher value
# Sequence of Dual specificity protein phosphatase 6 (Homo sapiens) (Q16828 whole entry, looked up): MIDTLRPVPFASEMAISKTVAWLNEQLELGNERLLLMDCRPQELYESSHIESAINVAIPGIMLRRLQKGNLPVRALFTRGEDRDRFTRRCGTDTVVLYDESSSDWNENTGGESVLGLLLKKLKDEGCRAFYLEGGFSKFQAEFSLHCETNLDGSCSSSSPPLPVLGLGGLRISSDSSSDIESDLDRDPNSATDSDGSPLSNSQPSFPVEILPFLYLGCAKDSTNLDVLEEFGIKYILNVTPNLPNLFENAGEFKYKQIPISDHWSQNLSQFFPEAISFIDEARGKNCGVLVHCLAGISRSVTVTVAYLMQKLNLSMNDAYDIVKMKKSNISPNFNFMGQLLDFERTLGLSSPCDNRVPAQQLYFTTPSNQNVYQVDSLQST
# Sequence of Voltage-gated potassium channel subunit beta-2 (Rattus norvegicus) (P62483 whole entry, looked up): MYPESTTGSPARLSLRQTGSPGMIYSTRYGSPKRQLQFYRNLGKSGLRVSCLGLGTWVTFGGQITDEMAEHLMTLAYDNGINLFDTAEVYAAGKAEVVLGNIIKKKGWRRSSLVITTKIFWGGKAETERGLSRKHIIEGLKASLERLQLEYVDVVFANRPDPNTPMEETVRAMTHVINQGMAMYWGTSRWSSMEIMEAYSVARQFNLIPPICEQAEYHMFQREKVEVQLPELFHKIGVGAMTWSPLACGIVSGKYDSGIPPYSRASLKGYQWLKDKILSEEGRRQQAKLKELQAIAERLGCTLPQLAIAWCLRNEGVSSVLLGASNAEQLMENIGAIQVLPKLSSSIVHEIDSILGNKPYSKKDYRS
# Sequence of Muscarinic acetylcholine receptor M4 (Homo sapiens) (P08173 whole entry, looked up): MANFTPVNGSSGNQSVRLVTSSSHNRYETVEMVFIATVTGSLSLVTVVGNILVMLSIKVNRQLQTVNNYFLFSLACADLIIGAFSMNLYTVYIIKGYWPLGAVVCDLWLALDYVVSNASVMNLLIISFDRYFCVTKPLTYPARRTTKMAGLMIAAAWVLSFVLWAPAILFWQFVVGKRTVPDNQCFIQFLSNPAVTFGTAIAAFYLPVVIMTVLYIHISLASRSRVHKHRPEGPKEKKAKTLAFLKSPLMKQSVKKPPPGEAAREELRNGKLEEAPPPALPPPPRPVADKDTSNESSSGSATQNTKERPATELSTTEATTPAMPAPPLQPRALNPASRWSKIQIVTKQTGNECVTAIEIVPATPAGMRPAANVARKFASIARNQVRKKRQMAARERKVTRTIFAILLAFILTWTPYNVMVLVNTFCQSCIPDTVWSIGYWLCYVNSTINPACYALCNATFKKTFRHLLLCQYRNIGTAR
Compound,cell count [1],inhibition [1],inhibition [2],nuclei count [2] [%],"z-score [3, 10]","z-score [3, 11]","z-score [3, 12]",inhibition [4],fluorescence slope [5],NADPH fluorescence slope [6],fluorescence slope [7],outcome [8],inhibition [9]
N#Cc1c(N)nc(SCC(=O)NCc2ccc3c(c2)OCO3)c(C#N)c1-c1cccs1,577,-0.3% (inactive),53.2% (inactive),115,0.98,1.31,-0.212,6.04% (inactive),-0.493 (inactive),-6.7e-05 (inactive),0.00636 (inactive),inactive,-14% (inactive)
COc1ccc2c(c1OC)C(=O)OC2c1c(O)nc(SC)n(-c2ccccc2)c1=O (stereo unspecified),494,4.1% (inactive),-192% (inactive),115,1.24,1.53,-0.802,29.7% (inactive),-0.39 (inactive),-6.5e-05 (inactive),0.00866 (inactive),inactive,-18.2% (inactive)
Cc1ccc(S(=O)(=O)/C(C#N)=C/c2c(N3CCN(C)CC3)nc3ccccn3c2=O)cc1,484,6.4% (inactive),-211% (inactive),173,0.277,-0.883,0.543,1.04% (inactive),-0.454 (inactive),-5.5e-05 (inactive),0.0048 (inactive),inactive,-9.76% (inactive)
O=C1CC(c2ccccc2)n2nc(NS(=O)(=O)c3ccccc3)nc2N1 (stereo unspecified),363,-12.1% (inactive),-108% (inactive),114,1.38,-0.224,-0.593,14.4% (inactive),-0.486 (inactive),-2.9e-05 (inactive),0.00519 (inactive),inactive,-8.7% (inactive)
CCOc1ccc(N2C(=O)CC(N)C2=O)cc1 (stereo unspecified),726,11.3% (inactive),33.5% (inactive),123,-0.139,1.28,0.161,-13.3% (inactive),-0.462 (inactive),-5.8e-05 (inactive),0.00592 (inactive),inactive,19.4% (inactive)
CCN(CC)CCN1C(=O)C(O)=C(C(=O)c2cc3ccccc3o2)C1c1cccnc1 (stereo unspecified),423,-6.8% (inactive),14.8% (inactive),163,-0.472,-0.722,-0.061,3.56% (inactive),-0.431 (inactive),-0.000135 (inactive),0.00445 (inactive),inactive,-8.96% (inactive)
CCOC(=O)C1CCCN(c2nc3ccccc3nc2C(C#N)C(=O)OC(C)COC)C1 (stereo unspecified),683,-5.4% (inactive),-63% (inactive),204,-1,0.049,0.811,-5.81% (inactive),-0.495 (inactive),-0.000103 (inactive),0.00181 (inactive),inactive,23.6% (inactive)
CC(C)(C)C1=Nn2c(nnc2C2CCCCC2)SC1,802,-5.9% (inactive),-150% (inactive),189,0.781,1.46,0.611,2.46% (inactive),-0.452 (inactive),-7.5e-05 (inactive),0.00451 (inactive),inactive,3.81% (inactive)
Cn1c(=O)c2c(nc(Oc3ccc4c(c3)OCO4)n2Cc2ccc(Br)cc2)n(C)c1=O,619,8.1% (inactive),-44% (inactive),123,0.319,-0.507,0.317,7.93% (inactive),-0.562 (inactive),-3.8e-05 (inactive),0.00702 (inactive),inactive,29.5% (inactive)
COc1cccc(NC(=O)C2CC(=O)n3cnnc3S2)c1 (stereo unspecified),518,-3.8% (inactive),12.1% (inactive),177,0.777,-1.1,-0.46,35.7% (inactive),-0.339 (inactive),-2.8e-05 (inactive),0.00822 (inactive),inactive,40.5% (inactive)
Cc1cccc(-c2nc(C#N)c(NC3CCCCC3)o2)c1,373,-5.1% (inactive),-71.9% (inactive),134,1.1,-0.201,-0.602,9.82% (inactive),-0.492 (inactive),-0.000119 (inactive),0.00501 (inactive),inactive,-0.036% (inactive)
CCCn1nnc(NC(=O)c2cc(Br)cc(Br)c2OC)n1,391,-1.7% (inactive),-24.1% (inactive),127,0.877,0.738,0.427,20.2% (inactive),-0.463 (inactive),-0.000102 (inactive),0.00469 (inactive),inactive,8.4% (inactive)
CCCSc1nnc2n(Cc3ccccc3)c(=O)c3c4c(sc3n12)CCC4,405,-0.7% (inactive),-31.5% (inactive),170,0.317,-0.563,1.11,-4.59% (inactive),-0.453 (inactive),-0.000111 (inactive),0.00548 (inactive),inactive,9.79% (inactive)
COc1cccc(C2=CC(c3ccc(N(C)C)cc3)n3nnnc3N2)c1 (stereo unspecified),525,0.8% (inactive),27.7% (inactive),156,-0.234,1.06,0.0937,9.91% (inactive),-0.33 (inactive),-3.6e-05 (inactive),0.00494 (inactive),inactive,-6.32% (inactive)
COCCCn1c(C)nc2c(c1=O)c1nc3ccccc3nc1n2CCc1ccccc1,709,4.3% (inactive),18.7% (inactive),162,-0.739,-0.364,-0.291,-9.53% (inactive),-0.341 (inactive),-5.1e-05 (inactive),0.00467 (inactive),inactive,8.3% (inactive)
COc1ccc(C(=O)c2ccc(N3CCOCC3)cc2)c(OC)c1,624,-6.6% (inactive),-21.8% (inactive),99.4,-2.58,0.925,1.09,5.95% (inactive),-0.488 (inactive),-6.2e-05 (inactive),0.00684 (inactive),inactive,-11.4% (inactive)
Cc1cc(CCC(=O)O)c(C)cc1CCC(=O)O,593,0.2% (inactive),-64.2% (inactive),149,0.485,1.16,-0.56,5.35% (inactive),-0.452 (inactive),-0.000105 (inactive),0.00588 (inactive),inactive,1.89% (inactive)
